The source of these data is ChEMBL document CHEMBL4613270, “Structure-Activity Relationship Study Enables the Discovery of a Novel Berberine Analogue as the RXRα Activator to Inhibit Colon Cancer” (J Med Chem, 2020).

In data set [1] the target is T1, Retinoic acid receptor RXR-alpha (Homo sapiens) (UniProt P19793).
T1 sequence (whole entry): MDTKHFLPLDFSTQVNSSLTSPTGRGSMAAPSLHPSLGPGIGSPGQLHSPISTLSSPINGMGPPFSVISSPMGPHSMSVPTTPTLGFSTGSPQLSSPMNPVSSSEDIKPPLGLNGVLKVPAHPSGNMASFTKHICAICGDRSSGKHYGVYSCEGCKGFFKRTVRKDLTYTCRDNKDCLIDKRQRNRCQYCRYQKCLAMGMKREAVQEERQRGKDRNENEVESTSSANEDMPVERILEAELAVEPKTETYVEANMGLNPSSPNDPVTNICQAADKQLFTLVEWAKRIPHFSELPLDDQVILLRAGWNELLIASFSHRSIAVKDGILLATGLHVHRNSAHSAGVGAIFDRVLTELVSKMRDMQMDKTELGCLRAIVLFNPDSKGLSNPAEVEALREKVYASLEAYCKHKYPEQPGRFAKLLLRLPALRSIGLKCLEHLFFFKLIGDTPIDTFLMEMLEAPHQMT
Kind of data set: In-vivo activation of RXRalpha in BALB/c mouse xenografted with human KM12C cells assessed as reduction in c-Myc mRNA expression at 100 mg/kg, ig dosed daily for 15 days by real-time PCR analysis. It is filed as functional, organism-based. In short, it runs like this: (§1)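 KM12C cells (1×10^6 per mouse in 100 μL HBSS) injected subcutaneously into both flanks of nude mice; after seven days, randomized to three groups, dosed intragastrically once daily for 15 days with vehicle (CMC-Na) or 100 mg/kg compound; mice euthanized and tumors removed for analysis.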
In general terms: Xenograft models place foreign cells or tissue in a host animal.

The target of data set [2] is T1, Retinoic acid receptor RXR-alpha (Homo sapiens). Briefly: In-vivo activation of RXRalpha in BALB/c mouse xenografted with human KM12C cells assessed as increase in p21 (WAF1/CIP) protein expression at 100 mg/kg, ig dosed daily for 15 days by immunohistochemistry analysis. The class given is functional, organism-based.
For data set [3] the target is unchanged. Kind of data set: In-vivo activation of RXRalpha in BALB/c mouse xenografted with human KM12C cells assessed as reduction in c-Myc protein expression at 100 mg/kg, ig dosed daily for 15 days by Western blot analysis. The class given is functional, organism-based. In short, it runs like this: as §1
For data set [4] the target is unchanged. Kind of data set: Activation of RXRalpha in human HCT116 cells assessed as inhibition of Wnt/beta-catenin-dependent transcriptional activity at 30 to 60 uM incubated for 15 hrs by TOP/FOP luciferase assay. It is filed as cell-based. The conditions noted are these: HCT-116. In short, it runs like this:
(§2)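 TOP/FOP reporter: cells co-transfected by lipofection with pRL-TK plus TOPflash or FOPflash; compound added 20 h after transfection for 15 h; passive lysis at 4 °C, 1 h; firefly and Renilla luciferase measured by dual-luciferase assay.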

For data set [5] the target is unchanged. Kind of data set: Activation of RXRalpha in human SW620 cells assessed as inhibition of Wnt/beta-catenin-dependent transcriptional activity at 40 to 80 uM incubated for 15 hrs by TOP/FOP luciferase assay. It is filed as cell-based. The conditions noted are these: SW-620. An outline of the steps: as §2
For data set [6] the target is unchanged. Kind of data set: Activation of RXRalpha in human HCT116 cells assessed as reduction in c-Myc protein expression at 30 to 60 uM incubated for 15 hrs by Western blot analysis. The class given is cell-based. Particulars: HCT-116. For orientation: A western blot detects proteins with antibodies after separation by electrophoresis.
For data set [7] the target is unchanged. Briefly: In-vivo activation of RXRalpha in BALB/c mouse xenografted with human KM12C cells assessed as reduction in Cdc2 protein expression at 100 mg/kg, ig dosed daily for 15 days by Western blot analysis. The class given is functional, organism-based. An outline of the steps: as §1
For data set [8] the target is unchanged. Briefly: Activation of RXRalpha in human KM12C cells assessed as reduction in c-Myc protein expression at 25 to 50 uM incubated for 15 hrs by Western blot analysis. The class given is cell-based.
For data set [9] the target is unchanged. Kind of data set: Activation of RXRalpha in human SW620 cells assessed as […] crease in p21 (WAF1/CIP1) mRNA expression at 40 to 80 uM incubated for 15 hrs by real-time PCR analysis. The class given is cell-based. The conditions noted are these: SW-620.
The test system of the next data set is MEF. Briefly: Toxicity in mouse MEF cells assessed a reduction in cell viability at 6.25 to 100 uM incubated for 15 hrs by MTT assay. The class given is cell-based. An outline of the steps: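 HIEC-6 cells grown in MEM with 4% FBS, HEPES, GlutaMAX and 10 ng/mL EGF. MEF cells grown in DMEM high glucose with 10% FBS. Cells plated at 1×10⁴ per well and treated with a concentration series for 15 h. Viability read by MTT: 4 h at 37 °C, DMSO solubilization, absorbance at 570 nm.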

For data set [10], the target named is T1, Retinoic acid receptor RXR-alpha (Homo sapiens). Kind of data set: Activation of RXRalpha in human HCT116 cells assessed as increase transactivational activity on RXRE at 30 to 60 uM incubated for 15 hrs by luciferase reporter gene assay. It is filed as cell-based. The conditions noted are these: HCT-116. An outline of the steps:
(§3)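 Endogenous RXRα transactivation on an RXRE luciferase reporter, lipofection-transfected; compound added 20 h post-transfection for 15 h; lysis in passive lysis buffer at 4 °C, 1 h; firefly and Renilla luciferase activities read by dual-luciferase assay.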
A general note: Reporter assays use an easily measured gene product as a stand-in for the process of interest.

Data set [11] shares this target. Briefly: Activation of RXRalpha in human HCT116 cells assessed as […] protein expression at 30 to 60 uM incubated for 15 hrs by Western blot analysis. The class given is cell-based. Particulars: HCT-116.
Data set [12] shares this target. Kind of data set: Activation of RXRalpha in human KM12C cells assessed as […] crease in p21 (WAF1/CIP1) mRNA expression at 25 to 50 uM incubated for 15 hrs in presence of RXRalpha shRNA by real-time PCR analysis. It is filed as cell-based.
A further data set relates to KM12C. Kind of data set: Inhibition of cell proliferation of human KM12C cells at 25 to 50 uM incubated for 15 hrs by EdU assay. The class given is functional, cell-based. In short, it runs like this: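 KM12C cells grown in MEM with 10% FBS, penicillin/streptomycin, nonessential amino acids and vitamins at 37 °C, 5% CO2. Proliferation was scored with an EdU incorporation kit, and cells were examined under a fluorescence microscope.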

Data set [13] has as its target T1, Retinoic acid receptor RXR-alpha (Homo sapiens). Kind of data set: Binding affinity to His-tagged RXRalpha LBD (unknown origin) expressed in Escherichia coli strain BL21 (DE3) at 200 uM by STD-NMR spectroscopy.
Data set [14] has the same target. Kind of data set: Activation of RXRalpha in human SW620 cells assessed as […] in PCNA protein expression at 40 to 80 uM incubated for 15 hrs by Western blot analysis. It is filed as cell-based. The conditions noted are these: SW-620.
The target is the same in data set [15]. Briefly: Activation of RXRalpha in human KM12C cells assessed as […] protein expression at 25 to 50 uM incubated for 15 hrs by Western blot analysis. The class given is cell-based.
Data set [16] is described as follows: Hepatotoxicity in BALB/c mouse xenografted with human KM12C cells assessed as induction of hepatocellular morphology damage at 100 mg/kg, ig dosed daily for 15 days by H and E staining. The class given is toxicity, organism-based. Particulars: in vivo, po, 360 h.
For data set [17], the target named is T1, Retinoic acid receptor RXR-alpha (Homo sapiens). Briefly: Activation of RXRalpha in human SW620 cells assessed as increase transactivational activity on RXRE at 40 to 80 uM incubated for 15 hrs by luciferase reporter gene assay. The class given is cell-based. The conditions noted are these: SW-620. An outline of the steps: as §3
The next data set deals with HCT-116. Briefly: Inhibition of cell proliferation of human HCT116 cells at 30 to 60 uM incubated for 15 hrs by EdU assay. The class given is functional, cell-based. In short, it runs like this: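 Colon cancer cells treated for 15 h. Proliferation measured in 96-well plates using an EdU incorporation kit, with cells examined under a fluorescence microscope.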
The target of data set [18] is T1, Retinoic acid receptor RXR-alpha (Homo sapiens). Briefly: Activation of RXRalpha in human KM12C cells assessed as reduction in Cdc2 mRNA expression at 25 to 50 uM incubated for 15 hrs in presence of RXRalpha shRNA by real-time PCR analysis. It is filed as cell-based.
A short description of data set [19]: Hepatotoxicity in BALB/c mouse xenografted with human KM12C cells assessed as induction of necrotic hepatocytes at 100 mg/kg, ig dosed daily for 15 days by H and E staining. Particulars: in vivo, po, 360 h. It is filed as toxicity, organism-based.

Activity calls are given as the source filed them. The calls are words filed in the database; no cut-off is given here.

As for `COc1ccc2cc3[n+](cc2c1OC)CCc1cc2c(cc1-3)OCO2.[Cl-]` [BERBERINE CHLORIDE], the result in data set [1], in data set [2], in data set [3], in data set [4], in data set [5] and in data set [6] was Active. The result in data set [7], in data set [8] and in data set [9] was Active.
Regarding `COc1ccc2c(c1)CC[n+]1cc3c(OC)cccc3cc1-2.[Cl-]`, the outcome in data set [1], in [10], in data set [2], in data set [11], in data set [3] and in [4] was Active. For the same compound, the outcome in data set [13], in [14], in data set [15], in [5], in [6] and in data set [7] was Active. The outcome in data set [17], in data set [8] and in [9] was Active. Also, the Activity result (in the data set on MEF; in [16]; in [19]) was “Non-Toxic” throughout. The outcome in data set [12] and in data set [18] was inactive. For the same compound, the inhibition entry with KM12C and with HCT-116 was “Active” throughout.
